Experimental data gathered from unrelated publications.
Lines come from different studies, so protocols differ.
Target: Leukocyte tyrosine kinase receptor (LTK, Homo sapiens, UniProt P29376)

Structure (SMILES) | observed | mode | method | tested at | endpoint | result
Cc1cnc(NC2CCOCC2)nc1-n1cnc(C(=O)NC(CN)c2cc(F)cc(Cl)c2)c1 (stereo not shown) | enzyme activity | inhibitor | radiometric | 1 µM | remaining activity | 103%
COc1cc2ncnc(Nc3ccc(Oc4ccccc4)cc3C)c2cc1OC | enzyme activity | inhibitor |  | 1 µM | inhibition | -5%
CC(C)(O)[C@H]1CC[C@H](Nc2ccc3ncc(-c4cccc(C(F)(F)F)c4)n3n2)CC1 | enzyme activity | inhibitor |  | 1 µM | remaining activity | 70.5%
COc1cc2ncnc(Nc3ccc(Oc4ccccc4)c(C)c3C)c2cc1OC | enzyme activity | inhibitor |  | 1 µM | inhibition | -2%
Nc1ncnc2occ(-c3ccc(NC(=O)Nc4cc(C(F)(F)F)ccc4F)cc3)c12 | enzyme activity | inhibitor |  | 20 µM | remaining activity | 1.6%
Cc1noc([C@H]2C[C@@H](c3ccc(C(F)(F)F)cc3)CN(C(=O)N3CCS(=O)(=O)C3)C2)n1 | cell-free assay |  | competition with immobilised ligand | 1 µM | remaining binding | 100%
Cc1sc(C(=O)NC2COC2)cc1-n1cc(NC(=O)Nc2c(F)cccc2Cl)cn1 | enzyme activity | inhibitor |  | 10 µM | remaining activity | 114%
O=C(Nc1cnc(Oc2ccc(F)cc2)nc1)N1CCc2ncccc2[C@@H]1c1ccc(F)cc1 | cell-free assay |  | competition with immobilised ligand | 1 µM | remaining binding | 93%
CCCS(=O)(=O)Nc1ccc(F)c(C(=O)c2c[nH]c3ncc(-c4ccc(Cl)cc4)cc23)c1F | enzyme activity | inhibitor |  | 1 µM | inhibition | < 10%
O=C(Nc1cnn(-c2csc(C(=O)NC3COC3)c2)c1)Nc1c(F)cccc1Cl | enzyme activity | inhibitor |  | 5 µM | remaining activity | 92.2%
Cc1ccc(NC(=O)c2ccc(C)c(C(F)(F)F)c2)cc1C#Cc1nn(C2CCC(O)CC2)c2ncnc(N)c12 (stereo not shown) | cell-free assay |  |  | 10 µM | remaining signal | 73%
O=C(O)[C@H]1[C@H](Cn2nnc3ccccc3c2=O)CC[C@@H]1C(=O)c1ccc(OCCC2CCOCC2)cc1 | cell-free assay |  | competition with immobilised ligand | 1 µM | remaining binding | 100%
Cc1cc(NC(=O)c2cccc3cc(-c4cccc5[nH]nc(N)c45)ccc23)ccc1F | enzyme activity | inhibitor |  | 0.1 µM | activity vs control | 96%
COc1cc(Cl)c(C(=O)N[C@@H](CN[C@H]2CC[C@@H](N)CC2)Cc2ccc(C#N)cc2)cc1-c1ccc(CN[C@H](C)c2ccc(C)cc2)o1 | enzyme activity | inhibitor |  | 1 µM | remaining activity | 94%
CC/C(=N\NC(=O)NCc1cccc(O)c1)c1ccc(O)c(C)c1O | enzyme activity | inhibitor |  | 0.1 µM | inhibition | -1.4%
COCCOc1nc(-c2ccc(Cl)nc2)nc2c1CN(C(=O)c1ncn3ccccc13)CC2 | cell-free assay |  | competition with immobilised ligand | 0.1 µM | remaining binding | 100%
Cc1ccc(C(=O)NCc2ccsc2)cc1C#Cc1cn(C(C)C)c2ncnc(N)c12 | enzyme activity | inhibitor |  | 1 µM | activity vs control | 95%
COc1cc2nccc(Oc3ccc(NC(=O)c4c5n(n(-c6ccc(F)cc6)c4=O)CCCC5)cc3)c2cc1OC | enzyme activity | inhibitor |  | 0.1 µM | inhibition | -10%
Cc1ccc(C(=O)Nc2ccc(CN3CCN(C)CC3)c(C(F)(F)F)c2)cc1C#Cc1cnc2cccnn12 | cell-free assay |  |  | 23.5 nM | remaining signal | 82%
